Reference: ChEMBL document CHEMBL4028836, “Optimization of M4 positive allosteric modulators (PAMs): The discovery of VU0476406, a non-human primate in vivo tool compound for translational pharmacology” (Bioorg Med Chem Lett, 2017)

Experiments:
[1] = biological target: T1, Muscarinic acetylcholine receptor M4 (Homo sapiens, UniProt P08173); assay: Positive allosteric modulation of human M4 receptor expressed in CHO cells coexpressing Gqi5 assessed as increase in acetylcholine-induced calcium mobilization; assay type: functional, cell-based; details: read-out: EC50
T1 sequence (P08173 whole entry): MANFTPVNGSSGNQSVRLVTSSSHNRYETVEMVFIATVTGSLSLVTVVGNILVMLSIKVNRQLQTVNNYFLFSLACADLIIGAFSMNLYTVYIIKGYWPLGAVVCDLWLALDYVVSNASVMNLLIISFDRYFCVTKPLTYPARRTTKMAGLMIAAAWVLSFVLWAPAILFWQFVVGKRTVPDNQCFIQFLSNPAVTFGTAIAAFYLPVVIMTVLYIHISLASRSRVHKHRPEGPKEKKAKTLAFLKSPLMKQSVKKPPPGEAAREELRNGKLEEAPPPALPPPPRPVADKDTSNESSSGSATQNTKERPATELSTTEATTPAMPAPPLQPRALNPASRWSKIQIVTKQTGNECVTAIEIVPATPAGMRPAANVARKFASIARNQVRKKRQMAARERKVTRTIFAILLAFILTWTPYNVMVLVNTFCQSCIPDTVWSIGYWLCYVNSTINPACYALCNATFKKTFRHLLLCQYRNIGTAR
Summary of the method: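 Calcium mobilization in CHO cells expressing hM4 with Gqi5. Compound added in presence of a fixed EC20 concentration of acetylcholine. Values are means of three independent experiments, each run in triplicate.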

Cytochrome P450 2C9 = Cytochrome P450 2C9 (Homo sapiens, UniProt P11712); assay: Inhibition of CYP2C9 (unknown origin); assay type: ADME
Cytochrome P450 2D6 = Cytochrome P450 2D6 (Homo sapiens, UniProt P10635); assay: Inhibition of CYP2D6 (unknown origin); assay type: ADME
Rattus norvegicus [2] = assay: Elimination half-life in Sprague-Dawley rat at 0.1 to 1 mg/kg, iv; assay type: ADME, organism-based; details: in vivo
Rattus norvegicus [3] = assay: Volume of distribution at steady state […] in Sprague-Dawley rat at 0.1 to 1 mg/kg, iv; assay type: ADME, organism-based; details: in vivo
Summary of the method: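 IV pharmacokinetics in Sprague-Dawley rats at 0.1–1.0 mg/kg. CLp, elimination t½ and Vss derived.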

[4] = biological target: Muscarinic acetylcholine receptor M4 (Rattus norvegicus, UniProt P08485); assay: Positive allosteric modulation of rat M4 receptor assessed as increase in acetylcholine-induced calcium mobilization; assay type: functional
Summary of the method: (§1)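 M4 PAM concentration-response curves measured by calcium mobilization at the stated species' receptor. Potency reported as EC50/pEC50 and efficacy as % of acetylcholine maximum.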

[5] = Positive allosteric modulation of dog M4 receptor assessed as increase in acetylcholine-induced calcium mobilization; design: species or system Canis lupus familiaris; summary of the method: as §1
[6] = Positive allosteric modulation of cynomolgus monkey M4 receptor assessed as increase in acetylcholine-induced calcium mobilization; design: species or system Macaca fascicularis; summary of the method: as §1
[7] = biological target: Muscarinic acetylcholine receptor M1 (Homo sapiens, UniProt P11229); assay: Activity at human M1 receptor
[8] = biological target: Muscarinic acetylcholine receptor M3 (Homo sapiens, UniProt P20309); assay: Activity at human M3 receptor
[9] = biological target: Muscarinic acetylcholine receptor M5 (Homo sapiens, UniProt P08912); assay: Activity at human M5 receptor
[10] = biological target: Muscarinic acetylcholine receptor M1 (Rattus norvegicus, UniProt P08482); assay: Activity at rat M1 receptor
[11] = biological target: Muscarinic acetylcholine receptor M2 (Rattus norvegicus, UniProt P10980); assay: Activity at rat M2 receptor
[12] = biological target: Muscarinic acetylcholine receptor M3 (Rattus norvegicus, UniProt P08483); assay: Activity at rat M3 receptor
[13] = biological target: Muscarinic acetylcholine receptor M5 (Rattus norvegicus, UniProt P08911); assay: Activity at rat M5 receptor
[14] = biological target: Voltage-gated inwardly rectifying potassium channel KCNH2 (Homo sapiens, UniProt Q12809); assay: Inhibition of human ERG
Salmonella typhimurium [15] = assay: Mutagenicity in Salmonella typhimurium TA98 by mini-Ames test; assay type: toxicity; details: salmonella enterica subsp. enterica serovar typhimurium
Summary of the method: (§2)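 Mini-Ames mutagenicity assay in Salmonella typhimurium strains TA98 and TA100, run with and without S9 metabolic activation.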

Salmonella typhimurium [16] = assay: Mutagenicity in Salmonella typhimurium TA100 in presence of S9 fraction by mini-Ames test; assay type: toxicity; details: salmonella enterica subsp. enterica serovar typhimurium; summary of the method: as §2
CYP2B6 = CYP2B6 (Homo sapiens, UniProt P20813); assay: Induction of CYP2B6 in cryopreserved human hepatocytes measured after 48 hrs; assay type: ADME, cell-based
Summary of the method: (§3)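 Cryopreserved human hepatocytes incubated for 48 hr, with enzyme activity as read-out. Induction expressed as EC50 and Emax.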

CYP3A4 = CYP3A4 (Homo sapiens, UniProt P08684); assay: Induction of CYP3A4 in cryopreserved human hepatocytes measured after 48 hrs; assay type: ADME, cell-based; summary of the method: as §3
[17] = Oral bioavailability in rat at 10 mg/kg; assay type: ADME, organism-based; details: in vivo
Summary of the method: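 Rat oral bioavailability from a 10 mg/kg solution dose. Separately, the HCl salt was dosed as a suspension.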

[18] = Brain to plasma permeability coefficient, Kp of the compound in dog at 3 mg/kg, iv or po at 2 hrs post dose; assay type: ADME, organism-based, Canis lupus familiaris
Summary of the method: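 Dog terminal study, with brain, plasma and CSF collected at 2.0 hr. Brain:plasma Kp, Kp,uu and Ccsf:Cplasma,u were derived.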

[19] = Ratio of unbound brain to plasma concentration in dog at 3 mg/kg, iv or po at 2 hrs post dose; assay type: ADME, organism-based, Canis lupus familiaris
Summary of the method: (§4)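 CNS penetration in dog by terminal study at 2.0 hr. Brain:plasma Kp, Kp,uu and unbound CSF:plasma ratio determined.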

[20] = Ratio of unbound CSF to plasma concentration in dog at 3 mg/kg, iv or po at 2 hrs post dose; assay type: ADME, organism-based, Canis lupus familiaris; summary of the method: as §4
[21] = Drug metabolism in dog cryopreserved hepatocytes assessed as metabolite M1 formation; assay type: ADME, cell-based, Canis lupus familiaris, Hepatocyte
[22] = Drug metabolism in cynomolgus monkey cryopreserved hepatocytes assessed as metabolite M2 formation; assay type: ADME, cell-based, Macaca fascicularis, Hepatocyte
[23] = Drug metabolism in rat cryopreserved hepatocytes assessed as metabolite M3 formation; assay type: ADME, cell-based, Hepatocyte
[24] = Drug metabolism in cynomolgus monkey cryopreserved hepatocytes assessed as metabolite M3 formation; assay type: ADME, cell-based, Macaca fascicularis, Hepatocyte
[25] = Drug metabolism in rat cryopreserved hepatocytes assessed as metabolite M4 formation; assay type: ADME, cell-based, Hepatocyte
[26] = Drug metabolism in cynomolgus monkey cryopreserved hepatocytes assessed as metabolite M4 formation; assay type: ADME, cell-based, Macaca fascicularis, Hepatocyte
[27] = Drug metabolism in human cryopreserved hepatocytes assessed as metabolite M4 formation; assay type: ADME, cell-based, Hepatocyte
[28] = Drug metabolism in cynomolgus monkey cryopreserved hepatocytes assessed as metabolite M5 formation; assay type: ADME, cell-based, Macaca fascicularis, Hepatocyte
[29] = Drug metabolism in dog cryopreserved hepatocytes assessed as metabolite M5 formation; assay type: ADME, cell-based, Canis lupus familiaris, Hepatocyte
[30] = Drug metabolism in cynomolgus monkey cryopreserved hepatocytes assessed as metabolite M6 formation; assay type: ADME, cell-based, Macaca fascicularis, Hepatocyte
[31] = Drug metabolism in human cryopreserved hepatocytes assessed as metabolite M6 formation; assay type: ADME, cell-based, Hepatocyte
[32] = Drug metabolism in cynomolgus monkey cryopreserved hepatocytes assessed as metabolite M8 formation; assay type: ADME, cell-based, Macaca fascicularis, Hepatocyte
[33] = Drug metabolism in human cryopreserved hepatocytes assessed as metabolite M8 formation; assay type: ADME, cell-based, Hepatocyte
[34] = Glutathione reactivity in human hepatic microsomes assessed as GSH-adduct formation; assay type: ADME, Liver, Microsome
[35] = Aqueous solubility of the compound at pH 7.4; assay type: physicochemical; details: buffer
[36] = Unbound plasma concentration in human; assay type: ADME, cell-free
[37] = Unbound plasma concentration in rat; assay type: ADME, cell-free
[38] = Unbound brain concentration in rat; assay type: ADME, tissue-based

Muscarinic acetylcholine receptor M4 (Rattus norvegicus, UniProt P08485), sequence (P08485 whole entry): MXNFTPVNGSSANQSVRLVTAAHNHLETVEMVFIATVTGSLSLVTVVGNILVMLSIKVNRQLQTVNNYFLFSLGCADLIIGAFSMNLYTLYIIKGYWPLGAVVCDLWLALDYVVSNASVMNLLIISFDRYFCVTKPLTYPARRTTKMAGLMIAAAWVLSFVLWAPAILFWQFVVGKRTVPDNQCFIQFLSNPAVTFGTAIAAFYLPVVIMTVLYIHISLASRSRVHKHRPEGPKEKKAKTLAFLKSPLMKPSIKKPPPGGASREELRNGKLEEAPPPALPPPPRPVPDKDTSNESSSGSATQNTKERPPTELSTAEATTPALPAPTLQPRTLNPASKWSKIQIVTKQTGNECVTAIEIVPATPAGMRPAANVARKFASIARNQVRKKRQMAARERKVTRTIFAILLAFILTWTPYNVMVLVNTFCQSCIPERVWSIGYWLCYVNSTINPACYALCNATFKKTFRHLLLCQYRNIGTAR
Cytochrome P450 2D6, sequence (P10635 whole entry): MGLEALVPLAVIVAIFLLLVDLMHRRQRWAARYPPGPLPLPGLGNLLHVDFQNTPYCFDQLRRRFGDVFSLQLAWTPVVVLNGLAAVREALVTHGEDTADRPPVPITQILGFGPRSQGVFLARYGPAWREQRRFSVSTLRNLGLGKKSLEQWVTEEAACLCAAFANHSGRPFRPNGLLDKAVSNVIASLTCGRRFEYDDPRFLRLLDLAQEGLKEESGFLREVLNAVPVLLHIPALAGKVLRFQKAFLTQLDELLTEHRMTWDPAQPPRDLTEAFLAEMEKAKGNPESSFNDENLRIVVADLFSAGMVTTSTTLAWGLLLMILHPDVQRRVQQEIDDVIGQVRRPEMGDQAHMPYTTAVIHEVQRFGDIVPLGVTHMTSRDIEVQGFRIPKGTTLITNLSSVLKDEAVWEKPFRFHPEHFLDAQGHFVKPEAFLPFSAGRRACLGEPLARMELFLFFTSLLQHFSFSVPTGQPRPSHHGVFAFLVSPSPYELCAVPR
CYP2B6, sequence (P20813 whole entry): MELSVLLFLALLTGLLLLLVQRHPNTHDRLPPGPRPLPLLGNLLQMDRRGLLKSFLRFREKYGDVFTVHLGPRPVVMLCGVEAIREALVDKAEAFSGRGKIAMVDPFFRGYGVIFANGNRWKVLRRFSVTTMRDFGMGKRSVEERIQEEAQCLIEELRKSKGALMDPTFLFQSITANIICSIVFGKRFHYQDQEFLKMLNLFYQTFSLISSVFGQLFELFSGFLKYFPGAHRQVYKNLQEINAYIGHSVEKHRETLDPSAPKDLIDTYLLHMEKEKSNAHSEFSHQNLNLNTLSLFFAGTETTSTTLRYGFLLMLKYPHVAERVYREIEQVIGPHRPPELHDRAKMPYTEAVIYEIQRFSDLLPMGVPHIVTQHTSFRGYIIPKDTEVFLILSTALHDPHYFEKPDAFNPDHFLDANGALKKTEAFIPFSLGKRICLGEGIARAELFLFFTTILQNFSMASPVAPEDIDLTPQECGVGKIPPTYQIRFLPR
Muscarinic acetylcholine receptor M5 (Homo sapiens, UniProt P08912), sequence (P08912 whole entry): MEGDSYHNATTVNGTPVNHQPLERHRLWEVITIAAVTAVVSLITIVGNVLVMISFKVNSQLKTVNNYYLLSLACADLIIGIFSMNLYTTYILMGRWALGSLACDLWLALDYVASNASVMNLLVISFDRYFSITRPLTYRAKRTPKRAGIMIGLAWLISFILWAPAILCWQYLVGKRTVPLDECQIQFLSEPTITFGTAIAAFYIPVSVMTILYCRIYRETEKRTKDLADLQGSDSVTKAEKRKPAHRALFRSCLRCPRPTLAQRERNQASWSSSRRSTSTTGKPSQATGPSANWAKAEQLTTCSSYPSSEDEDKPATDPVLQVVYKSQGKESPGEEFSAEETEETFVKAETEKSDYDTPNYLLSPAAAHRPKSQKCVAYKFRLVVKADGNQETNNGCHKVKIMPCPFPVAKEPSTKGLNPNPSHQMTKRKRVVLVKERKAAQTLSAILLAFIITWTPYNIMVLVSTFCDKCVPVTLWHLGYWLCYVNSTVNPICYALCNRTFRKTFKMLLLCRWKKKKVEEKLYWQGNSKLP
Muscarinic acetylcholine receptor M3 (Homo sapiens, UniProt P20309), sequence (P20309 whole entry): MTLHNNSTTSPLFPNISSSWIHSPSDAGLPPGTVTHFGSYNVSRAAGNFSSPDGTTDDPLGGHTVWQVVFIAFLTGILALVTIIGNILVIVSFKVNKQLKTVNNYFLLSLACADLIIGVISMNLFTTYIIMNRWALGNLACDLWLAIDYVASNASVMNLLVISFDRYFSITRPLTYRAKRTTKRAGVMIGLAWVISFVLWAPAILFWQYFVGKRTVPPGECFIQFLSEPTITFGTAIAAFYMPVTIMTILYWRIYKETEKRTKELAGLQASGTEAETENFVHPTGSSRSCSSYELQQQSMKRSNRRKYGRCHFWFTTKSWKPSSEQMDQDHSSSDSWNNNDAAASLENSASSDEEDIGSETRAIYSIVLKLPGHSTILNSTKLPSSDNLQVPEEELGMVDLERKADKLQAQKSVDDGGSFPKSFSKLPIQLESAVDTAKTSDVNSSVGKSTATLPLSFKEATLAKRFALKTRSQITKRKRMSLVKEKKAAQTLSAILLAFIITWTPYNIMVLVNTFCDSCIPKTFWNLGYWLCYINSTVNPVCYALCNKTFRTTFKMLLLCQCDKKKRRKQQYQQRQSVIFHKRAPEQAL
Muscarinic acetylcholine receptor M3 (Rattus norvegicus, UniProt P08483), sequence (P08483 whole entry): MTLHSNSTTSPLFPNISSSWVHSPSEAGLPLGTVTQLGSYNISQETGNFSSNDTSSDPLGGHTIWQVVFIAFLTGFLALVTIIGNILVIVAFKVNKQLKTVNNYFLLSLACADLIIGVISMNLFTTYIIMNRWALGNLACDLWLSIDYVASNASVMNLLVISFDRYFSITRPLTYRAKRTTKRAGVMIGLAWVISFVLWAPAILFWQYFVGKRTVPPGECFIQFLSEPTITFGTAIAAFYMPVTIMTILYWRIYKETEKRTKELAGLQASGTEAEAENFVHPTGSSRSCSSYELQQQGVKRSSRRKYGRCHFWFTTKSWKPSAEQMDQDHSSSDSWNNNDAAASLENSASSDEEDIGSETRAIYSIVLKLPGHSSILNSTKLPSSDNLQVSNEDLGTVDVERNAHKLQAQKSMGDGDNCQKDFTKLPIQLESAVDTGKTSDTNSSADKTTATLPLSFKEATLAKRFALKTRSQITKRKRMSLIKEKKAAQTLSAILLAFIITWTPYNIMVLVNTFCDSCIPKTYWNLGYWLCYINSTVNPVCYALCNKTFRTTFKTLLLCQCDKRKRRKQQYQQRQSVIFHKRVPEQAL
Muscarinic acetylcholine receptor M5 (Rattus norvegicus, UniProt P08911), sequence (P08911 whole entry): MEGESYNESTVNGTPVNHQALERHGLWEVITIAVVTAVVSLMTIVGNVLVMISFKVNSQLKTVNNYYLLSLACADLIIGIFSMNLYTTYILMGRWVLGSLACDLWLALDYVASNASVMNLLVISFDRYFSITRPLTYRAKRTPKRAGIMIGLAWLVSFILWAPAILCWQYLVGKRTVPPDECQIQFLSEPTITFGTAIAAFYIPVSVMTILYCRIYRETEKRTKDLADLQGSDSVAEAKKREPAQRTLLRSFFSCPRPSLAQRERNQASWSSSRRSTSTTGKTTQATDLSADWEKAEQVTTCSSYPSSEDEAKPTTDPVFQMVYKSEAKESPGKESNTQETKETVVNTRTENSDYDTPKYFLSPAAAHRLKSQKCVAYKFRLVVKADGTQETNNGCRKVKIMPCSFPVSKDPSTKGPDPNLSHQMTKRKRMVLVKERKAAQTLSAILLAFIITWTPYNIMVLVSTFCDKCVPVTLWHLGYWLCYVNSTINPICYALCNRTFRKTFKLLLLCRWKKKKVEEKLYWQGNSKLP
Muscarinic acetylcholine receptor M1 (Rattus norvegicus, UniProt P08482), sequence (P08482 whole entry): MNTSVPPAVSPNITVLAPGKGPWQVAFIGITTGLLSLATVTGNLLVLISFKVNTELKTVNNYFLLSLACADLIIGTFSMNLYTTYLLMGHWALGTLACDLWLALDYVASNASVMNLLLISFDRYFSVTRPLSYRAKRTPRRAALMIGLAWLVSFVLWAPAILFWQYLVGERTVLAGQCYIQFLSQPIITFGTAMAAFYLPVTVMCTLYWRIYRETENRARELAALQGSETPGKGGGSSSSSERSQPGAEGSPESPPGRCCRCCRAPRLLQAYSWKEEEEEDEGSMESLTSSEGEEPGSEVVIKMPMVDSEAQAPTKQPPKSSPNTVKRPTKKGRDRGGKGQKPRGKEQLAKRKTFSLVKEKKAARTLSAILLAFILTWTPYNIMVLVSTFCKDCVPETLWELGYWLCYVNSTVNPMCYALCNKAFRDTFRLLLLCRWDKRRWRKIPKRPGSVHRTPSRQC
CYP3A4, sequence (P08684 whole entry): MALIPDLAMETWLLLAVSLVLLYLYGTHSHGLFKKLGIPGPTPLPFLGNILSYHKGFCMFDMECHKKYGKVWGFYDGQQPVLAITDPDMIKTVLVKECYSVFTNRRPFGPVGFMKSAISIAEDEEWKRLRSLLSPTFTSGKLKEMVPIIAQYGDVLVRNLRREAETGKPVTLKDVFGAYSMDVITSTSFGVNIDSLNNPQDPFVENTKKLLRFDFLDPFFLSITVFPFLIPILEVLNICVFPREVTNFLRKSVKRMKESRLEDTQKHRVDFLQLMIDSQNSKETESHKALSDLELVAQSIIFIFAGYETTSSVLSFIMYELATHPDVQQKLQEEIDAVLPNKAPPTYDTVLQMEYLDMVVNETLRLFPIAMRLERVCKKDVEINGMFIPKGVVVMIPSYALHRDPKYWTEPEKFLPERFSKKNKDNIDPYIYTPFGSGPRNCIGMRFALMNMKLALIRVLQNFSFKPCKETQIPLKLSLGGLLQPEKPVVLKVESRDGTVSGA
Muscarinic acetylcholine receptor M1 (Homo sapiens, UniProt P11229), sequence (P11229 whole entry): as the sequence (P08482 whole entry) above, with V5A, S254T, S309P, K320R, G337A, V413I counted along it

## Cc1nnc2sc(C(=O)NCc3ccc(-c4cccnc4F)cc3)c(N)c2c1C
[1]
  EC50: 0.091 µM
Cytochrome P450 2C9
  IC50: > 30 µM
Cytochrome P450 2D6
  IC50: 19 µM
Rattus norvegicus [2]
  beta t1/2: 2.7 h
Rattus norvegicus [3]
  Vdss: 0.34 L/kg
[4]; read-out: EC50
  EC50: 0.0135 µM
[4]; read-out: pEC50 (converted)
  EC50: 0.0117 µM
[5]
  EC50: 0.111 µM
  pEC50: 6.95
[6]
  pEC50: 7.06
[7]
  EC50: > 30 µM
[8]
  EC50: > 30 µM
[9]
  EC50: > 30 µM
[10]
  EC50: > 30 µM
[11]
  EC50: > 30 µM
[12]
  EC50: > 30 µM
[13]
  EC50: > 30 µM
[14]
  IC50: > 33 µM
Salmonella typhimurium [15]
  Activity: Non-Toxic
Salmonella typhimurium [16]
  Activity: Non-Toxic
CYP2B6
  EC50 at 48 h: > 50 µM
CYP3A4
  EC50 at 48 h: > 50 µM
[17]
  bioavailability: 61%
[18]
  Kp: 0.74
[19]
  K(p,uu,brain): 2.6
[20]
  Kp uu at 2 h: 4.8
[21]
  Drug metabolism: Metabolite_Detected
[22]
  Drug metabolism: Metabolite_Detected
[23]
  Drug metabolism: Metabolite_Detected
[24]
  Drug metabolism: Metabolite_Detected
[25]
  Drug metabolism: Metabolite_Detected
[26]
  Drug metabolism: Metabolite_Detected
[27]
  Drug metabolism: Metabolite_Detected
[28]
  Drug metabolism: Metabolite_Detected
[29]
  Drug metabolism: Metabolite_Detected
[30]
  Drug metabolism: Metabolite_Detected
[31]
  Drug metabolism: Metabolite_Detected
[32]
  Drug metabolism: Metabolite_Detected
[33]
  Drug metabolism: Metabolite_Detected
[34]
  Activity: Not Active
[35]
  solubility: < 0.5 µM
[36]
  fraction unbound: 0.011
[37]
  fraction unbound: 0.002
[38]
  fraction unbound: 0.02
